The results in this text go back to paper PMC4091728 (Chembiochem : a European journal of chemical biology, 2014).

In one experiment the target is TcCYP51 (Trypanosoma cruzi, UniProt Q7Z1V1). Put plainly: Binding affinity by UV-vis spectroscopy. In outline: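 Recombinant TcCYP51 at 1 μM in 100 mM potassium phosphate, pH 7.5, with 10% glycerol, at 23°C, in a 1-cm quartz cuvette. Titrated stepwise with test compound from a 100 μM DMSO stock, with equal solvent added to the reference cuvette. The absorbance shift between 425 and 390 nm was fitted to the quadratic tight-binding equation to give KD.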

For experiment [1], the system named is Trypanosoma cruzi (CA-I/72 trypomastigotes) in mouse C2C12 myoblasts. In words: EC50 in cell-based assay using T. cruzi-infected mouse C2C12 myoblasts. As to conditions: highest concentration 10 μM.

Bounds are passed on as bounds.

Sequence of TcCYP51 (Q7Z1V1 whole entry): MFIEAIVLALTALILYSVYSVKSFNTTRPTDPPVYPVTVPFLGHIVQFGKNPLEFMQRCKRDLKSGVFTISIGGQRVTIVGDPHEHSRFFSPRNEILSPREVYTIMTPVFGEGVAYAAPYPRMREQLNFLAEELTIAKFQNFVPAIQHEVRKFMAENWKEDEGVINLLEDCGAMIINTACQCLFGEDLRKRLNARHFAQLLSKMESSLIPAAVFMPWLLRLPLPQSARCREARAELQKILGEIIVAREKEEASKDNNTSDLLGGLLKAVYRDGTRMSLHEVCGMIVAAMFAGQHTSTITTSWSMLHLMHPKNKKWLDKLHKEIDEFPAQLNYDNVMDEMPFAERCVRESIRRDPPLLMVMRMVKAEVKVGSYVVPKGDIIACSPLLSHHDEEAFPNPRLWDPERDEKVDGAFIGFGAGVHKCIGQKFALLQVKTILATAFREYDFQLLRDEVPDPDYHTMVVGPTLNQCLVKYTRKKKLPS

As for `O=C(N[C@H](Cc1c[nH]c2ccccc12)C(=O)Nc1ccncc1)c1ccc(N2CCN(S(=O)(=O)c3cccnc3)CC2)cc1F` [compound 5, (R)-N-(3-(1H-Indol-3-yl)-1-oxo-1-(pyridin-4-ylamino)propan-2-yl)-2-fluoro-4-(4-(pyridin-3-ylsulfonyl)piperazin-1-yl)benzamide], the Kd at TcCYP51 was found to be 15 ± 6 nM. Moreover, the “anti-T. cruzi potency in cell culture, in words” value (“anti-T. cruzi potency” for short) in experiment [1] is reported as “inhibited T. cruzi at the low micromolar concentrations”.
`O=C(N[C@H](Cc1c[nH]c2ccccc12)C(=O)Nc1ccncc1)c1ccc(N2CCN(S(=O)(=O)c3ccc(C(F)(F)F)cc3)CC2)cc1F` [compound 6, (R)-N-(3-(1H-Indol-3-yl)-1-oxo-1-(pyridin-4-ylamino)propan-2-yl)-2-fluoro-4-(4-((4-(trifluoromethyl)phenyl)sulfonyl)piperazin-1-yl)benzamide]: the Kd at TcCYP51 was not above 10 nM. For the same compound, the “anti-T. cruzi potency” value in experiment [1] is “inhibited T. cruzi at the low micromolar concentrations”.
`O=C(N[C@H](Cc1c[nH]c2ccccc12)C(=O)Nc1ccncc1)c1ccc(N2CCN(S(=O)(=O)C3CC3)CC2)cc1F` [compound 10, (R)-N-(3-(1H-Indol-3-yl)-1-oxo-1-(pyridin-4-ylamino)propan-2-yl)-4-(4-(cyclopropylsulfonyl)piperazin-1-yl)-2-fluorobenzamide] gave an equilibrium dissociation constant (Kd) on TcCYP51 of 25 ± 6 nM. The “anti-T. cruzi potency” value in experiment [1] is “failed to elicit T. cruzi inhibition in cell culture at ≤10 μM”.
With `N#Cc1ccc(S(=O)(=O)N2CCN(c3ccc(C(=O)N[C@H](Cc4c[nH]c5ccccc45)C(=O)Nc4ccncc4)c(F)c3)CC2)cc1` [compound 4, (R)-N-(3-(1H-Indol-3-yl)-1-oxo-1-(pyridin-4-ylamino)propan-2-yl)-4-(4-((4-cyanophenyl)sulfonyl)piperazin-1-yl)-2-fluorobenzamide], binding on TcCYP51 was put at a Kd of 47 ± 19 nM.
On TcCYP51, `O=C(N[C@H](Cc1c[nH]c2ccccc12)C(=O)Nc1ccncc1)c1ccc(N2CCN(S(=O)(=O)c3cccs3)CC2)cc1F` [compound 3, (R)-N-(3-(1H-Indol-3-yl)-1-oxo-1-(pyridin-4-ylamino)propan-2-yl)-2-fluoro-4-(4-(thiophen-2-ylsulfonyl)piperazin-1-yl)benzamide] came in with a dissociation constant (Kd) not above 10 nM. Further, in experiment [1], the “anti-T. cruzi potency” value is reported as “sub-nanomolar”.
For `O=C(O)c1ccc(S(=O)(=O)N2CCN(c3ccc(C(=O)N[C@H](Cc4c[nH]c5ccccc45)C(=O)Nc4ccncc4)c(F)c3)CC2)cc1` [compound 8, (R)-4-((4-(4-((3-(1H-Indol-3-yl)-1-oxo-1-(pyridin-4-ylamino)propan-2-yl)carbamoyl)-3-fluorophenyl)piperazin-1-yl)sulfonyl)benzoic acid] the same measures were 20 ± 7 nM and “failed to elicit T. cruzi inhibition in cell culture at ≤10 μM”.
The compound `CS(=O)(=O)N1CCN(c2ccc(C(=O)N[C@H](Cc3c[nH]c4ccccc34)C(=O)Nc3ccncc3)c(F)c2)CC1` [compound 11, (R)-N-(3-(1H-Indol-3-yl)-1-oxo-1-(pyridin-4-ylamino)propan-2-yl)-2-fluoro-4-(4-(methylsulfonyl)piperazin-1-yl)benzamide] registered a Kd at TcCYP51 of 19 ± 4 nM. For the same compound, the “anti-T. cruzi potency” value in experiment [1] is listed as “failed to elicit T. cruzi inhibition in cell culture at ≤10 μM”.
The compound `COC(=O)c1sccc1S(=O)(=O)N1CCN(c2ccc(C(=O)N[C@H](Cc3c[nH]c4ccccc34)C(=O)Nc3ccncc3)c(F)c2)CC1` [compound 7, (R)-methyl 3-((4-(4-((3-(1H-Indol-3-yl)-1-oxo-1-(pyridin-4-ylamino)propan-2-yl)carbamoyl)-3-fluorophenyl)piperazin-1-yl)sulfonyl)thiophene-2-carboxylate] returned a Kd on TcCYP51 of 20 ± 7 nM. Further, the “anti-T. cruzi potency” value in experiment [1] is reported as “inhibited T. cruzi at the low micromolar concentrations”.
Turning to `O=C(N[C@H](Cc1c[nH]c2ccccc12)C(=O)Nc1ccncc1)c1ccc(N2CCN(S(=O)(=O)c3ccsc3C(=O)O)CC2)cc1F` [compound 9, (R)-3-((4-(4-((3-(1H-Indol-3-yl)-1-oxo-1-(pyridin-4-ylamino)propan-2-yl)carbamoyl)-3-fluorophenyl)piperazin-1-yl)sulfonyl)thiophene-2-carboxylic acid], the Kd at TcCYP51 is not above 10 nM. In addition, the “anti-T. cruzi potency” value in experiment [1] is recorded as “failed to elicit T. cruzi inhibition in cell culture at ≤10 μM”.

A word on the Kd: it is the equilibrium constant for the complex coming apart.
